Assay results: ChEMBL document CHEMBL1123330, “Synthesis and antitumor activities of unsymmetrically substituted 1,4-bis[(aminoalkyl)amino]anthracene-9,10-diones and related systems” (1986)
In brackets after ≈: the same amount, converted by molar mass.

The molecules below were run on L1210 (assay: In vitro inhibition of L1210 cell growth.). Settings: Mus musculus, read-out: ID50 (the source's name).
Format: functional
Outline: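 Murine L1210 leukemia cells grown in suspension in McCoy's 5A with 10% horse serum, glutamine, penicillin, streptomycin; 37 °C, 10% CO2. Compound in Me2SO added to 10^5 cells/tube to final 0.01, 0.1 and 10 μg/mL; 7 h continuous exposure.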

Q: How did the IC50 turn out when `COc1ccc(NCCNC(C)=O)c2c1C(=O)c1ccccc1C2=O` was run?
A: The IC50 was greater than 10 µg/mL.

Q: How did the IC50 turn out when `COc1ccc(NCCCCCNC(C)=O)c2c1C(=O)c1ccccc1C2=O` was run?
A: Its IC50 is 9 µg/mL (≈ 23.7 µM).

Q: `COc1ccc(NCCCCNC(=O)OCc2ccccc2)c2c1C(=O)c1ccccc1C2=O` was tested. Which IC50 did it give?
A: The IC50 was greater than 10 µg/mL.

Q: Which IC50 does the source give for `CN(C)CCCNc1ccc(NCCCCNC(=O)OCc2ccccc2)c2c1C(=O)c1ccccc1C2=O` here?
A: Its IC50 is 0.29 µg/mL (≈ 0.549 µM).

Q: Which IC50 does the source give for `COc1ccc(NCCCCNC(C)=O)c2c1C(=O)c1ccccc1C2=O` here?
A: Its IC50 is greater than 10 µg/mL.

Q: How did the IC50 turn out when `CN(C)CCNc1ccc(NCCCCN)c2c1C(=O)c1ccccc1C2=O` was run?
A: The IC50 was 0.0045 µg/mL (≈ 0.0118 µM).

Q: `CC(=O)NCCCCNc1ccc(NCCN(C)C)c2c1C(=O)c1ccccc1C2=O` was tested. Which IC50 did it give?
A: Its IC50 is 0.03 µg/mL (≈ 0.071 µM).

Q: Which IC50 does the source give for `COc1ccc(NCCCCN)c2c1C(=O)c1ccccc1C2=O` here?
A: Its IC50 is 1.8 µg/mL (≈ 5.55 µM).

Q: For `COc1ccc(NCCN)c2c1C(=O)c1ccccc1C2=O`, which IC50 is on record?
A: The IC50 was 2.5 µg/mL (≈ 8.44 µM).

Q: Which IC50 does the source give for `CC(=O)NCCCNc1ccc(NCCN(C)C)c2c1C(=O)c1ccccc1C2=O` here?
A: Its IC50 is 0.4 µg/mL (≈ 0.979 µM).

Q: `CN(C)CCCNc1ccc(NCCCCN)c2c1C(=O)c1ccccc1C2=O` was tested. Which IC50 did it give?
A: Its IC50 is 0.18 µg/mL (≈ 0.456 µM).

Q: With `CC(=O)NCCCCCNc1ccc(NCCN(C)C)c2c1C(=O)c1ccccc1C2=O` as the molecule, how does the IC50 read?
A: The IC50 was 2.3 µg/mL (≈ 5.27 µM).

Q: `CN(C)CCNc1ccc(NCCCCNC(=O)OCc2ccccc2)c2c1C(=O)c1ccccc1C2=O` was tested. Which IC50 did it give?
A: Its IC50 is 0.88 µg/mL (≈ 1.71 µM).

Q: `CN(C)CCNc1ccc(NCCCN)c2c1C(=O)c1ccccc1C2=O` was tested. Which IC50 did it give?
A: The IC50 was 0.05 µg/mL (≈ 0.136 µM).

Q: Which IC50 does the source give for `COc1ccc(NCCCN)c2c1C(=O)c1ccccc1C2=O` here?
A: The IC50 was 2.8 µg/mL (≈ 9.02 µM).

Q: For `COc1ccc(NCCCNC(C)=O)c2c1C(=O)c1ccccc1C2=O`, which IC50 is on record?
A: The IC50 was greater than 10 µg/mL.

Q: With `CC(=O)NCCNc1ccc(NCCN(C)C)c2c1C(=O)c1ccccc1C2=O` as the molecule, how does the IC50 read?
A: The IC50 was 2.05 µg/mL (≈ 5.2 µM).
